# According to ChEMBL document CHEMBL1131631, “Piperazinyl oxazolidinone antibacterial agents containing a pyridine, diazene, or triazene heteroaromatic ring” (1998):
# Tests used:
# [1] = test system: Enterococcus faecalis; test: Minimum inhibitory concentration against Enterococcus faecalis UC9217; format: functional
# Summary of the method: (§1)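 MIC in µg/mL. S. aureus UC 9213 is methicillin-susceptible, and S. aureus UC 6685 and S. epidermidis UC 12084 are methicillin-resistant. E. faecalis UC 9217 and S. pneumoniae UC 9912 were also tested.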
# [2] = test system: Staphylococcus aureus; test: Minimum inhibitory concentration against Staphylococcus aureus UC6685; format: functional; summary of the method: as §1
# [3] = test system: Staphylococcus epidermidis; test: Minimum inhibitory concentration against Staphylococcus epidermis UC12084; format: functional; summary of the method: as §1
# [4] = test system: Streptococcus pneumoniae; test: Minimum inhibitory concentration Streptococcus pneumoniae UC9912; format: functional; summary of the method: as §1
# [5] = test system: Staphylococcus aureus; test: Minimum inhibitory concentration against Staphylococcus aureus UC9213; format: functional; summary of the method: as §1
# [6] = test system: Streptococcus pneumoniae; test: MIC activity against Streptococcus pneumoniae UC9912; format: functional; summary of the method: as §1
# [7] = test system: Staphylococcus aureus; test: compound was tested against Staphylococcus aureus UC9213 the eperezolid administered positive control expressed as ED50 values.; format: functional
# Summary of the method: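 Eperezolid was given orally in the same lethal systemic mouse S. aureus trial as the test agents. The ED50 is the mg/kg/dose that reduces mortality by 50%.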
# [8] = test system: Caco-2; test: permeability assessment across a monolayer of caco-2 cells in absence of GSH in aqueous base.; format: functional, Homo sapiens
# [9] = test system: Caco-2; test: permeability assessment across a monolayer of caco-2 cells in presence of GSH in aqueous base.; format: functional, Homo sapiens
# [10] = test system: Caco-2; test: permeability assessment across […]; format: functional, Homo sapiens
# [11] = test system: Staphylococcus aureus; test: compound was tested against Staphylococcus aureus UC9213 after po administration.; format: functional
# Summary of the method: (§2)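 Lethal systemic S. aureus infection in mice, with oral dosing. The ED50 is the dose in mg/kg body weight per dose that reduces mortality by 50%. The 95% confidence limits are −50% and +100% of the nominal value.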
# [12] = test system: Mus musculus; test: Compound was tested against Staphylococcus aureus UC9213 after po administration in mouse; format: functional; summary of the method: as §2
# [13] = test system: Mus musculus; test: compound was tested against Staphylococcus aureus UC9213 the eperezolid administered (PO) in mouse positive control expressed as ED50 values.
# [14] = test system: Mus musculus; test: compound was tested against Staphylococcus aureus UC9213 the vancomycin administered (sc) in mouse positive control expressed as ED50 values.; format: functional
SMILES,MIC [1] [µg/mL],MIC [2] [µg/mL],MIC [3] [µg/mL],MIC [4] [µg/mL],MIC [5] [µg/mL],MIC [6] [µg/mL],ED50 [7] [mg/kg],[A] [8] [µM],[A] [9] [µM],[EA] [10] [µM],ED50 [11] [mg/kg],ED50 [12] [mg/kg],ED50 [13] [mg/kg],ED50 [14] [mg/kg]
CC(=O)NC[C@H]1CN(c2ccc(N3CCN(c4nc(F)c(F)cc4F)CC3)c(F)c2)C(=O)O1,2,2,1,0.5,2,,,,,,,,,
COc1nc(OC)nc(N2CCN(c3ccc(N4C[C@H](CNC(C)=O)OC4=O)cc3F)CC2)n1,1,2,1,0.5,4,,,,,,,,,
CC(=O)NC[C@H]1CN(c2ccc(N3CCN(c4nc(N)nc(N)n4)CC3)c(F)c2)C(=O)O1,2,4,1,0.5,4,,,,,,,> 20,4.4,
CC(=O)NC[C@H]1CN(c2ccc(N3CCOCC3)c(F)c2)C(=O)O1 [LINEZOLID],,,1,,,,,,,,,5.6,,3.9
CC(=O)NC[C@H]1CN(c2ccc(N3CCN(c4nccc(C(F)(F)F)n4)CC3)c(F)c2)C(=O)O1,> 16,> 16,16,2,> 16,,,,,,,,,
CC(=O)NC[C@H]1CN(c2ccc(N3CCN(c4ncccc4C#N)CC3)c(F)c2)C(=O)O1,1,2,0.5,0.5,2,,,,,,,> 20,3.2,
CCCOc1nc(Cl)nc(N2CCN(c3ccc(N4C[C@H](CNC(C)=O)OC4=O)cc3F)CC2)n1,8,8,8,2,16,,,,,,,,,
CC(=O)NC[C@H]1CN(c2ccc(N3CCN(c4ccnc5ccccc45)CC3)c(F)c2)C(=O)O1,2,2,0.5,0.25,2,,,,,,,,,
CC(=O)NC[C@H]1CN(c2ccc(N3CCN(C(=O)CO)CC3)c(F)c2)C(=O)O1 [EPEREZOLID],2,1,0.5,0.5,4,,,,,,,1.9,,3.9

# Second part, led by results:
MIC [1] [µg/mL],MIC [2] [µg/mL],MIC [3] [µg/mL],MIC [4] [µg/mL],MIC [5] [µg/mL],MIC [6] [µg/mL],SMILES,ED50 [7] [mg/kg],[A] [8] [µM],[A] [9] [µM],[EA] [10] [µM],ED50 [11] [mg/kg],ED50 [12] [mg/kg],ED50 [13] [mg/kg],ED50 [14] [mg/kg]
1,1,0.5,,2,0.5,CC(=O)NC[C@H]1CN(c2ccc(N3CCN(c4ccnc(Cl)n4)CC3)c(F)c2)C(=O)O1,1.8,17,17,50,14.6,,,
1,1,0.5,0.5,2,,CC(=O)NC[C@H]1CN(c2ccc(N3CCN(c4cccc(Br)n4)CC3)c(F)c2)C(=O)O1,2.7,2.6,2.6,50,> 20,,,
1,2,0.5,0.5,2,,CC(=O)NC[C@H]1CN(c2ccc(N3CCN(c4ccc(C#N)cn4)CC3)c(F)c2)C(=O)O1,,,,,,6.8,5.8,
2,2,2,0.5,4,,CC(=O)NC[C@H]1CN(c2ccc(N3CCN(c4cccc(C)n4)CC3)c(F)c2)C(=O)O1,,,,,,,,
2,1,0.5,0.5,2,,CC(=O)NC[C@H]1CN(c2ccc(N3CCN(c4cnccn4)CC3)c(F)c2)C(=O)O1,,,,,,12.5,3.2,
2,2,0.5,0.25,4,,CC(=O)NC[C@H]1CN(c2ccc(N3CCN(c4ccnc(C)c4)CC3)c(F)c2)C(=O)O1,,,,,,,,
2,2,0.5,< 0.125,4,,CC(=O)NC[C@H]1CN(c2ccc(N3CCN(c4ccncc4)CC3)c(F)c2)C(=O)O1,,,,,,,,
4,4,2,1,8,,CC(=O)NC[C@H]1CN(c2ccc(N3CCN(c4cc(C)c(Cl)nn4)CC3)c(F)c2)C(=O)O1,8.7,,,,> 20,,,
